Assay results pooled from the literature.
Lines come from different studies, so protocols differ.
ADRB3: Beta-3 adrenergic receptor (ADRB3, Homo sapiens, UniProt P13945)
MMP13: Collagenase 3 (MMP13, Homo sapiens, UniProt P45452)

| Structure (SMILES) | target | effect on | mode | technique | tested at | inhibition |
| --- | --- | --- | --- | --- | --- | --- |
| CC(C)C[C@H](NC(=O)[C@H](Cc1ccccc1)NC(=O)c1cnccn1)B(O)O | Chymase (CMA1, Homo sapiens, UniProt P23946) | enzyme activity | inhibitor |  | 33 µM | 84.2% |
| O=C(NC[C@H](O)CO)[C@@H]1C[C@H](c2ccccc2)CCN1 (mixture of isomers) | ADRB3 | ligand displacement |  | radioligand | 10 µM | -11.2% |
| Cc1nc(C(C)(C)NC(=O)O[C@@H]2CN3CCC2CC3)cs1 | N-terminal Xaa-Pro-Lys N-methyltransferase 1 (Homo sapiens, UniProt Q9BV86) | enzyme activity | inhibitor | fluorescence | 100 µM | < 50% |
| C[C@H](C(=O)N[C@H]1COc2ccccc2[C@@H]1S(C)(=O)=O)c1ccc(F)cc1 | MMP13 | enzyme activity | inhibitor |  | 10 µM | -4% |
| CCOC(=O)c1ccc(OC(=O)CCCCCNC(=N)N)cc1 | MMP13 | enzyme activity | inhibitor |  | 10 µM | 13% |
| C#Cc1n[nH]c2c(-c3cn(C(C)c4ccccn4)c(=O)[nH]c3=O)cc(F)cc12 (stereo not shown) | Dual specificity protein kinase CLK2 (CLK2, Homo sapiens, UniProt P49760) | enzyme activity | inhibitor |  | 1 µM | 1.9% |
| COc1ccc(S(=O)(=O)N2CCCCC2)cc1C | Thyrotropin-releasing hormone receptor (TRHR, Homo sapiens, UniProt P34981) | ligand displacement |  | radioligand | 10 µM | < 30% |
| C#Cc1n[nH]c2c(-c3cn([C@@H](C)c4ccccc4)c(=O)[nH]c3=O)cc(F)cc12 | Tyrosine-protein kinase JAK1 (JAK1, Homo sapiens, UniProt P23458) | enzyme activity | inhibitor |  | 0.1 µM | -1.2% |
| COc1cc(Nc2ncc(F)c(Nc3ccc4c(n3)NC(=O)C(C)(C)O4)n2)cc(OC)c1OC | Casein kinase I isoform alpha-like (CSNK1A1L, Homo sapiens, UniProt Q8N752) | binding |  | competition with immobilised ligand | 10 µM | 0% |
| N=C(N)c1ccc2cc(OC(=O)c3ccc(N=C(N)N)cc3)ccc2c1 | MMP13 | enzyme activity | inhibitor |  | 10 µM | 75% |
| COC(=O)NCCc1c(C(O)c2ccccc2)[nH]c2ccc(OC)cc12 (stereo not shown) | Calmodulin-1 (CALM1, Homo sapiens, UniProt P0DP23) | enzyme activity | inhibitor |  | 50 µM | 40 to 50% |
| c1ccc(C(NCCNC(c2ccccc2)c2ccccc2)c2ccccc2)cc1 | Adenosine receptor A2b (ADORA2B, Homo sapiens, UniProt P29275) | cell-free assay |  |  | 10 µM | -2% |
| O=C(Nc1cccnn1)N1CCN([C@@H]2CCOc3cc(C(F)(F)F)ccc32)CC1 | ADRB3 | cell-free assay |  |  | 20 µM | -4% |
